Experimental data from paper PMC7931646 (The Journal of Experimental Medicine, 2021).

Key:
[1] = Plasma protein binding, equilibrium dialysis; type: in vitro ADME; conditions: mouse
Method in brief: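 Equilibrium dialysis of test compound in human, rat or mouse plasma against buffer across a semipermeable membrane. Compound concentrations in both compartments were measured by LC/MS, and percent bound was derived from them.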

[2] = Single-dose i.v./po PK in male CD-1 mice; type: in vivo, mouse; conditions: for clearance: male, CD-1, mouse, plasma, iv, 1 mg/kg
Method in brief: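 CD-1 mice received a single i.v. dose of 1 mg/kg (n = 12) or an oral gavage dose of 5 mg/kg (n = 12). Brains were collected at 1, 4, 8 and 12 h. Oral bioavailability came from i.v./po comparison; fabs came from kinetic analysis.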

COc1nc(-c2cc(C)c(N[C@@H](C)c3cc(F)cc(F)c3)nn2)ccc1-n1cnc(C)c1 [Compound 2, (S)-N-(1-(3,5-difluorophenyl)ethyl)-6-(6-methoxy-5-(4-methyl-1H-imidazol-1-yl)pyridin-2-yl)-4-methylpyridazin-3-amine]
% PPB M [1]: 99.9%
clearance ([2]; CL, mice): 8 mL/min/kg
clearance ([2]; Cl, male CD-1 mice): 8.05 mL/min/kg
CL as percent of reported hepatic blood flow ([2]; mice, hepatic blood flow 95 ml/min/kg): < 10%
fraction of dose absorbed from intestinal lumen (fabs) ([2]; mice, kinetic analysis): ~90%
